{
  "source": "ChEMBL document CHEMBL1156640",
  "about": "“Cyclopeptides with anti-inflammatory activity from seeds of Annona montana” (J Nat Prod, 2008)",
  "key": {"[1]": {"test_system": "A549", "experiment": "Cytotoxicity against human A549 cells", "assay_type": "functional, cell-based"}, "[2]": {"test_system": "KB", "experiment": "Cytotoxicity against human KB cells", "assay_type": "functional, cell-based"}, "[3]": {"test_system": "MDA-MB-231", "experiment": "Cytotoxicity against human MDA-MB-231 cells", "assay_type": "functional, cell-based"}, "[4]": {"test_system": "HepG2", "experiment": "Cytotoxicity against human HepG2 cells", "assay_type": "functional, cell-based"}, "[5]": {"test_system": "J774.A1", "experiment": "Antiinflammatory activity in mouse J774A.1 cells assessed as decrease in LPS-stimulated TNFalpha production at 30 ug/ml", "assay_type": "functional", "design": "scale not given: the % may be the effect or the level left", "summary_of_the_method": "(§1)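 J774A.1 murine macrophages at 1 × 10⁶/mL in RPMI 1640 with 10% heat-inactivated FBS and 2 mM L-glutamine, 37 °C, 5% CO₂. Cells preincubated with cyclopeptide at 37 °C for 30 min, then stimulated with LPS (0.1 µg/mL) for a further 6 h. TNF-α and IL-6 in culture medium measured by ELISA. DMSO-treated cells served as controls.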"}, "[6]": {"test_system": "J774.A1", "experiment": "Antiinflammatory activity in mouse J774A.1 cells assessed as decrease in LPS-stimulated IL6 production at 30 ug/ml", "assay_type": "functional", "design": "scale not given: the % may be the effect or the level left", "summary_of_the_method": "as §1"}, "[7]": {"test_system": "MCF7", "experiment": "Cytotoxicity against human MCF7 cells", "assay_type": "functional, cell-based"}, "[8]": {"test_system": "Ca9-22", "experiment": "Cytotoxicity against human Ca9-22 cells", "assay_type": "functional, cell-based"}, "[9]": {"test_system": "Hep 3B2", "experiment": "Cytotoxicity against human Hep3B cells", "assay_type": "functional, cell-based"}, "[10]": {"test_system": "J774.A1", "experiment": "Antiinflammatory activity in mouse J774A.1 cells assessed as decrease in pam3Cys-stimulated IL6 production at 3 to 50 ug/ml", "assay_type": "functional, cell-based", "summary_of_the_method": "(§2)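 J774A.1 murine macrophages at 1 × 10⁶/mL in RPMI 1640 with 10% heat-inactivated FBS and 2 mM L-glutamine, 37 °C, 5% CO₂. Cells pretreated with cyclopeptide for 30 min, then stimulated with the TLR2 ligand Pam3Cys for an additional 6 h. TNF-α or IL-6 in culture medium determined by ELISA.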"}, "[11]": {"test_system": "J774.A1", "experiment": "Antiinflammatory activity in mouse J774A.1 cells assessed as decrease in LPS-stimulated IL6 production at 3 to 50 ug/ml", "assay_type": "functional, cell-based", "summary_of_the_method": "as §1"}, "[12]": {"test_system": "J774.A1", "experiment": "Antiinflammatory activity in mouse J774A.1 cells assessed as decrease in LPS-stimulated TNFalpha production at 3 to 50 ug/ml", "assay_type": "functional, cell-based", "summary_of_the_method": "as §1"}, "[13]": {"test_system": "J774.A1", "experiment": "Antiinflammatory activity in mouse J774A.1 cells assessed as decrease in pam3Cys-stimulated TNFalpha production at 5 ug/ml", "assay_type": "functional", "summary_of_the_method": "as §2"}, "[14]": {"test_system": "J774.A1", "experiment": "Antiinflammatory activity in mouse J774A.1 cells assessed as decrease in pam3Cys-stimulated TNFalpha production at 3 ug/ml", "assay_type": "functional", "summary_of_the_method": "as §2"}, "[15]": {"test_system": "J774.A1", "experiment": "Antiinflammatory activity in mouse J774A.1 cells assessed as decrease in pam3Cys-stimulated IL6 production", "assay_type": "functional, cell-based", "summary_of_the_method": "as §2"}, "[16]": {"test_system": "J774.A1", "experiment": "Antiinflammatory activity in mouse J774A.1 cells assessed as decrease in pam3Cys-stimulated TNFalpha production at 30 ug/ml", "assay_type": "functional", "summary_of_the_method": "as §2"}, "[17]": {"test_system": "J774.A1", "experiment": "Antiinflammatory activity in mouse J774A.1 cells assessed as decrease in pam3Cys-stimulated TNFalpha production at 50 ug/ml", "assay_type": "functional", "summary_of_the_method": "as §2"}, "[18]": {"test_system": "J774.A1", "experiment": "Antiinflammatory activity in mouse J774A.1 cells assessed as decrease in pam3Cys-stimulated TNFalpha production at 10 ug/ml", "assay_type": "functional", "summary_of_the_method": "as §2"}, "[19]": {"test_system": "J774.A1", "experiment": "Antiinflammatory activity in mouse J774A.1 cells assessed as decrease in LPS-stimulated IL6 production at 3 ug/ml", "assay_type": "functional, cell-based", "summary_of_the_method": "as §1"}, "[20]": {"test_system": "J774.A1", "experiment": "Antiinflammatory activity in mouse J774A.1 cells assessed as decrease in LPS-stimulated IL6 production at 3 ug/ml"}, "[21]": {"test_system": "J774.A1", "experiment": "Antiinflammatory activity in mouse J774A.1 cells assessed as decrease in pam3Cys-stimulated IL6 production at 3 ug/ml", "assay_type": "functional, cell-based", "summary_of_the_method": "as §2"}, "[22]": {"test_system": "J774.A1", "experiment": "Antiinflammatory activity in mouse J774A.1 cells assessed as decrease in LPS-stimulated TNFalpha production at 3 ug/ml", "assay_type": "functional, cell-based", "summary_of_the_method": "as §1"}, "[23]": {"test_system": "J774.A1", "experiment": "Antiinflammatory activity in mouse J774A.1 cells assessed as decrease in pam3Cys-stimulated IL6 production at 3 ug/ml"}, "[24]": {"test_system": "J774.A1", "experiment": "Antiinflammatory activity in mouse J774A.1 cells assessed as decrease in LPS-stimulated TNFalpha production at 1 ug/ml", "assay_type": "functional, cell-based", "summary_of_the_method": "as §1"}, "[25]": {"test_system": "J774.A1", "experiment": "Antiinflammatory activity in mouse J774A.1 cells assessed as decrease in pam3Cys-stimulated TNFalpha production at 1 ug/ml", "assay_type": "functional, cell-based", "summary_of_the_method": "as §2"}},
  "note": "Activity calls are given as the source filed them. The rule behind the calls is not given here. Peptide text beside a SMILES is read from it.",
  "data": [
    {"compound": "CC(C)[C@@H]1NC(=O)[C@H](Cc2ccccc2)NC(=O)CNC(=O)[C@@H]2CCCN2C(=O)[C@H](C)NC(=O)[C@H](CO)NC1=O", "note": "[ANNUMURICATIN C] (cyclo(APGFVS))", "values": [
      {"measurement": "Activity", "setting": "[1]", "result": "inactive"},
      {"measurement": "IC50", "setting": "[2]", "result": 1, "unit": "µM"},
      {"measurement": "Activity", "setting": "[3]", "result": "inactive"},
      {"measurement": "Activity", "setting": "[4]", "result": "inactive"},
      {"measurement": "Activity", "setting": "[5]", "result": 50, "unit": "%"},
      {"measurement": "Activity", "setting": "[6]", "result": 50, "unit": "%"},
      {"measurement": "Activity", "setting": "[7]", "result": "inactive"},
      {"measurement": "Activity", "setting": "[8]", "result": "inactive"},
      {"measurement": "Activity", "setting": "[9]", "result": "inactive"}
    ]},
    {"compound": "CC(C)[C@@H]1NC(=O)[C@H](Cc2c[nH]cn2)NC(=O)[C@H](CC(N)=O)NC(=O)[C@H](Cc2ccccc2)NC(=O)[C@H]([C@@H](C)O)NC(=O)[C@@H]2CCCN2C(=O)[C@@H]2CCCN2C(=O)[C@H](Cc2ccccc2)NC(=O)[C@H](CC(N)=O)NC1=O", "note": "[CYCLOMONTANIN C] (cyclo(FNHVNFPPT))", "values": [
      {"measurement": "Activity", "setting": "[10]", "result": "Active"},
      {"measurement": "Activity", "setting": "[11]", "result": "Active"},
      {"measurement": "Activity", "setting": "[12]", "result": "Active"},
      {"measurement": "Activity", "setting": "[5]", "result": 50, "unit": "%"},
      {"measurement": "Activity", "setting": "[6]", "result": 50, "unit": "%"}
    ]},
    {"compound": "CC(C)C[C@@H]1NC(=O)CNC(=O)[C@@H]2CCCN2C(=O)[C@H](CC(N)=O)NC(=O)[C@H](C)NC(=O)[C@H](Cc2ccc(O)cc2)NC(=O)[C@@H]2CCCN2C1=O", "note": "[CYCLOMONTANIN D] (cyclo(ANPGLPY))", "values": [
      {"measurement": "inhibition at 5 µg/mL", "setting": "[13]", "result": 50, "unit": "%"},
      {"measurement": "inhibition at 3 µg/mL", "setting": "[14]", "result": 20, "unit": "%"},
      {"measurement": "Activity", "setting": "[5]", "result": 50, "unit": "%"},
      {"measurement": "Activity", "setting": "[6]", "result": 50, "unit": "%"},
      {"measurement": "Activity", "setting": "[15]", "result": "Dose-dependent effect"},
      {"measurement": "inhibition at 30 µg/mL", "setting": "[16]", "result": 85, "unit": "%"},
      {"measurement": "inhibition at 50 µg/mL", "setting": "[17]", "result": 90, "unit": "%"},
      {"measurement": "inhibition at 10 µg/mL", "setting": "[18]", "result": 60, "unit": "%"}
    ]},
    {"compound": "CC(C)C[C@@H]1NC(=O)CNC(=O)[C@@H]2CCCN2C(=O)[C@H]([C@@H](C)O)NC(=O)[C@H](Cc2c[nH]c3ccccc23)NC(=O)[C@H](C)NC(=O)[C@H](CC(N)=O)NC1=O", "note": "[CYCLOMONTANIN A] (cyclo(AWTPGLN))", "values": [
      {"measurement": "Activity", "setting": "[19]", "result": "Active"},
      {"measurement": "Activity", "setting": "[20]", "result": "Active"},
      {"measurement": "Activity", "setting": "[14]; 1 ug/ml, in the assay text read “at 1 ug/ml” for “at 3 ug/ml”", "result": "Active"},
      {"measurement": "Activity", "setting": "[5]", "result": 50, "unit": "%"},
      {"measurement": "Activity", "setting": "[6]", "result": 50, "unit": "%"},
      {"measurement": "Activity", "setting": "[21]", "result": "Active"},
      {"measurement": "Activity", "setting": "[22]", "result": "Active"},
      {"measurement": "Activity", "setting": "[23]", "result": "Active"},
      {"measurement": "Activity", "setting": "[24]", "result": "Active"},
      {"measurement": "Activity", "setting": "[25]", "result": "Active"}
    ]}
  ]
}
